# Measured values: ChEMBL document CHEMBL4390650, “Design, synthesis and biological evaluation of 2-(phenoxymethyl)-5-phenyl-1,3,4-oxadiazole derivatives as anti-breast cancer agents” (Eur J Med Chem, 2019)
# The source made the active and inactive calls. No cut-off for these calls is given here.
# How the values were obtained:
# MCF7 = assay: Cytotoxicity against human MCF7 cells assessed as reduction in cell viability incubated for 48 hrs by MTT assay; format: functional, cell-based; settings: for IC50: MCF7, 48 h
# Outline: (§1)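 Cells came from NCCS Pune and were grown in DMEM with 10% FBS at 37°C, 5% CO2, then trypsinized at 70-80% confluence. About 5,000 cells/well were seeded and allowed 24 h to recover. Compounds in DMSO, up to 100 μM, were added for 48 h against DMSO-only controls. The medium was then changed and MTT (5 mg/ml stock) added for 4 h. Formazan was dissolved in DMSO and read at 560 nm. Values are mean ± SD of three independent experiments in triplicate.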
# MDA-MB-453 [1] = assay: Cytotoxicity against human MDA-MB-453 cells assessed as reduction in cell viability incubated for 48 hrs by MTT assay; format: functional, cell-based; settings: for IC50: MDA-MB-453, 48 h; outline: as §1
# MCF-10A = assay: Cytotoxicity against human MCF10A cells assessed as reduction in cell viability incubated for 48 hrs by MTT assay; format: cell-based; outline: as §1
# MDA-MB-453 [2] = assay: Induction of apoptosis in human MDA-MB-453 cells at 10 uM incubated for 48 hrs by acridine orange and ethidium bromide staining based inverted fluorescent microscopy; format: functional, cell-based
# Outline: (§2)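 MDA-MB-453 cells were seeded at 5×10⁵/well and incubated overnight at 37°C, 5% CO2, then treated for 48 h. They were stained 5 min with a 1:1 acridine orange/ethidium bromide mix (each dye 100 μg/ml) and imaged immediately under an inverted fluorescence microscope. Scoring: live cells green, late apoptotic orange, necrotic red.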
# MDA-MB-453 [3] = assay: Induction of necrosis in human MDA-MB-453 cells at 10 uM incubated for 48 hrs by acridine orange and ethidium bromide staining based inverted fluorescent microscopy; format: functional, cell-based; outline: as §2
# MDA-MB-453 [4] = assay: Induction of morphological changes in human MDA-MB-453 cell assessed as induction of cell membrane blebbing at 10 uM incubated for 48 hrs by acridine orange and ethidium bromide staining based inverted fluorescent microscopy; format: functional; outline: as §2
# MDA-MB-453 [5] = assay: Induction of morphological changes in human MDA-MB-453 cell assessed as induction of protrusion elongation at 10 uM incubated for 48 hrs by acridine orange and ethidium bromide staining based inverted fluorescent microscopy; format: functional; outline: as §2
# MDA-MB-453 [6] = assay: Induction of morphological changes in human MDA-MB-453 cell assessed as induction of chromatin condensation at 10 uM incubated for 48 hrs by acridine orange and ethidium bromide staining based inverted fluorescent microscopy; format: functional; outline: as §2
# MDA-MB-453 [7] = assay: Induction of apoptosis in human MDA-MB-453 cells assessed as increase in SMAD7 protein expression at 10 uM incubated for 48 hrs by Western blot analysis; format: functional, cell-based
# Outline: (§3)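 Western blot of treated MDA-MB-453 cells, with GAPDH as loading control.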
# MDA-MB-453 [8] = assay: Induction of apoptosis in human MDA-MB-453 cells assessed as increase in p53 protein expression incubated for 48 hrs by Western blot analysis; format: functional, cell-based; outline: as §3
# [9] = target: DNA (cytosine-5)-methyltransferase 1 (Homo sapiens) (UniProt P26358); assay: Inhibition of DNMT1 (unknown origin) at 100 uM using cytosine-rich DNA substrate by ELISA relative to untreated control
# Outline: (§4)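 DNMT activity was measured with a commercial DNA methyltransferase activity/inhibition screening kit, following the manufacturer's instructions.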
# [10] = target: DNA (cytosine-5)-methyltransferase 3B (Homo sapiens) (UniProt Q9UBC3); assay: Inhibition of DNMT3B (unknown origin) at 100 uM using cytosine-rich DNA substrate by ELISA relative to untreated control; outline: as §4
# DNA (cytosine-5)-methyltransferase 1 (Homo sapiens), sequence (P26358 whole entry): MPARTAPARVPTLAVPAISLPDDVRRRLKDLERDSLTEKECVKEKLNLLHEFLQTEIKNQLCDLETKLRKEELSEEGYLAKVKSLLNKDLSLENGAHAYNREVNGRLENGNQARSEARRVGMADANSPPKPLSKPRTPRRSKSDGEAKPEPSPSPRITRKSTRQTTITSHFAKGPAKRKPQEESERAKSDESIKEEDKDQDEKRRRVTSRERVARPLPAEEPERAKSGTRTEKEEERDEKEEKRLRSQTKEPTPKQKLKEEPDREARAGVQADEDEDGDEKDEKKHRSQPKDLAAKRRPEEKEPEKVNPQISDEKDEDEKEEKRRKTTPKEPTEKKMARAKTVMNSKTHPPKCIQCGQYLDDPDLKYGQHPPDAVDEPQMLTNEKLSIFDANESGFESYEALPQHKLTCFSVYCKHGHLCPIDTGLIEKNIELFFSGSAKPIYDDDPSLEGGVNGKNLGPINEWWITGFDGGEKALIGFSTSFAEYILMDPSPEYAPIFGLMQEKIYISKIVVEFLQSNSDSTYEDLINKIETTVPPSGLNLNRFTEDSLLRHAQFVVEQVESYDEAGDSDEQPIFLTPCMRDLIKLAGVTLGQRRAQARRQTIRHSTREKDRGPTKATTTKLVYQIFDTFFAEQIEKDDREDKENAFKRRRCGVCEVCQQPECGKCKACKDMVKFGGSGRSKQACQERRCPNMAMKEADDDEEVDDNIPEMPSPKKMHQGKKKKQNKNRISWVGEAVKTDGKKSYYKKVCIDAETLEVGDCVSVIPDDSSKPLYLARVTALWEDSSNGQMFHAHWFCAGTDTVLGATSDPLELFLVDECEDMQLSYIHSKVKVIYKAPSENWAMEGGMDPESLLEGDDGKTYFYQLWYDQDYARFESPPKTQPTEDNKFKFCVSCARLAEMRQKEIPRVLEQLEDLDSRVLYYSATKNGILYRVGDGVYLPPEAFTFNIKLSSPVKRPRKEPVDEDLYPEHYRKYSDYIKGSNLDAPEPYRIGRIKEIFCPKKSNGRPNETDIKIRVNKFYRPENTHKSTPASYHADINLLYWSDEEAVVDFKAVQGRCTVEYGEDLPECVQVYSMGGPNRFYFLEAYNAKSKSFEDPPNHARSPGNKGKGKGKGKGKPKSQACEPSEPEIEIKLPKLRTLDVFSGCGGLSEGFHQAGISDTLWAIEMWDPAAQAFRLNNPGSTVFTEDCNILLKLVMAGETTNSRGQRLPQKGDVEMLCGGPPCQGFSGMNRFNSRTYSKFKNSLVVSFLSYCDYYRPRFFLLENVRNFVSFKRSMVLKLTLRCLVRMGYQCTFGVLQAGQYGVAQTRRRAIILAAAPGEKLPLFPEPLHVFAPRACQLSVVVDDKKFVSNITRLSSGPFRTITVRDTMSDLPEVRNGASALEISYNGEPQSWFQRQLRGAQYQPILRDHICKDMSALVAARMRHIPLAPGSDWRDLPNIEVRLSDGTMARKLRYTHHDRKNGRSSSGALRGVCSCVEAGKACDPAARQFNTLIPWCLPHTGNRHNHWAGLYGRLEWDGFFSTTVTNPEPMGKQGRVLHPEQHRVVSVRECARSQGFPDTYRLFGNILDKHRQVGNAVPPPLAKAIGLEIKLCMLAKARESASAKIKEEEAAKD
Compound,IC50 (MCF7) [µM],IC50 (MDA-MB-453 [1]) [µM],IC50 (MCF-10A) [µM],further results
Cc1ccc(-c2nnc(COc3ccc(C#N)c(F)c3)o2)cc1,> 50,> 50,> 100,–
COc1cc(C#N)ccc1OCc1nnc(-c2ccc(Cl)cc2)o1,21.5,33.9,89.5,–
c1ccc(-c2nnc(COc3ccc(-c4nnco4)cc3)o2)cc1,> 50,> 50,> 100,–
N#Cc1ccc(OCc2nnc(-c3ccc(Cl)cc3)o2)cc1F,48.3,> 50,> 100,–
COc1ccc(-c2nnc(COc3ccc(C#N)c(F)c3)o2)cc1,42.1,45.5,> 100,–
Clc1ccc(-c2nnc(COc3ccc(-c4nnco4)cc3)o2)cc1,45.2,> 50,> 100,–
COc1ccc(-c2nnc(COc3ccc(-c4nnco4)cc3)o2)cc1,31.2,36.2,> 100,–
COc1cc(C#N)ccc1OCc1nnc(-c2ccc(C)cc2)o1,27.1,38.4,> 100,–
Cc1ccc(NC(=O)c2ccc(CN3CCN(C)CC3)cc2)cc1Nc1nccc(-c2cccnc2)n1 [IMATINIB],–,12.8,> 100,–
Cc1ccc(-c2nnc(COc3ccc(-c4nnco4)cc3)o2)cc1,> 50,> 50,> 100,–
COc1cc(C#N)ccc1OCc1nnc(-c2ccccc2)o1,32.2,40.1,> 100,–
N#Cc1ccc(OCc2nnc(-c3ccc(F)cc3)o2)cc1F,20.4,25.1,84.2,–
COc1cc(C#N)ccc1OCc1nnc(-c2ccc(F)cc2)o1,10.2,10.5,> 100,Activity (MCF7): Dose-dependent effect; Activity (MDA-MB-453 [1]): Dose-dependent effect; Activity (MDA-MB-453 [2]): Active; Activity (MDA-MB-453 [3]): Active; Activity (MDA-MB-453 [4]): Active; Activity (MDA-MB-453 [5]): Active; Activity (MDA-MB-453 [6]): Active; Activity (MDA-MB-453 [7]): Active; Activity (MDA-MB-453 [8]): Dose-dependent effect; inhibition [9]: 10%; inhibition [10]: 33%
COc1ccc(-c2nnc(COc3ccc(C#N)cc3OC)o2)cc1,11.1,13,> 100,–
Fc1ccc(-c2nnc(COc3ccc(-c4nnco4)cc3)o2)cc1,35.6,38.2,> 100,–
N#Cc1ccc(OCc2nnc(-c3ccccc3)o2)cc1F,> 50,> 50,> 100,–
